These results are taken from ChEMBL document CHEMBL3351863, “Optimization of 2-phenyl-pyrimidine-4-carboxamides towards potent, orally bioavailable and selective P2Y(12) antagonists for inhibition of platelet aggregation” (Bioorg Med Chem Lett, 2014).

A short description of data set [1]: Solubility in basic pH. It is filed as physicochemical.
Data set [2] addresses Voltage-gated inwardly rectifying potassium channel KCNH2 (Homo sapiens, UniProt Q12809). The data set is described as follows: Inhibition of human ERG expressed in HEK cells by patch-clamp assay. It is filed as cell-based. Particulars: hek293. (In patch-clamp work, channel activity is measured electrically.)
The nature of data set [3]: Solubility in neutral pH. Type of data set: physicochemical.
In another data set the target is Cytochrome P450 2D6 (Homo sapiens, UniProt P10635). The data set is described as follows: Inhibition of CYP2D6 in human liver microsomes assessed as reduction in dextromethorphan-O demethylation. It is filed as ADME. Background: Liver microsomes are a subcellular fraction often used to study metabolism.
In data set [4] the test system is Liver microsome. The data set is described as follows: Metabolic stability assay in rat liver microsomes assessed as parent drug disappearance at 1 uM after 20 mins by HPLC and mass spectrometry method. It is filed as ADME.
Data set [5] addresses T1, Cytochrome P450 3A4 (Homo sapiens, UniProt P08684). The data set is described as follows: Inhibition of CYP3A4 in human liver microsomes assessed as reduction in testosterone 6beta-hydroxylation. It is filed as ADME.
Data set [6] concerns Liver microsome. The data set is described as follows: Metabolic stability assay in human liver microsomes assessed as parent drug disappearance at 1 uM after 20 mins by HPLC and mass spectrometry method. Type of data set: ADME.
Data set [7] concerns the target T1, Cytochrome P450 3A4. As to the kind of experiment: Inhibition of CYP3A4 in human liver microsomes assessed as reduction in midazolam 1'-hydroxylation. It is filed as ADME.
The next data set deals with Cytochrome P450 2C9 (Homo sapiens, UniProt P11712). As to the kind of experiment: Inhibition of CYP2C9 in human liver microsomes assessed as reduction in diclofenac 4'-hydroxylation. It is filed as ADME.
The next data set addresses P2Y purinoceptor 12 (Homo sapiens, UniProt Q9H244). As to the kind of experiment: Displacement of [3H]-2-methyl-thio-adenosine 5'-diphosphate from human recombinant P2Y12 expressed in CHO cell membranes by scintillation counting method. In a few lines:
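CHO cells expressing recombinant P2Y₁₂ receptors, incubated with tritium-labeled 2-methyl-thio-adenosine 5'-diphosphate plus test compound; IC₅₀ from displacement curves, each point in triplicate; reference compound run with every compound set, and set re-analyzed if its IC₅₀ fell outside pre-set 95% confidence interval.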
A general note: Loss of bound radioactivity is the signal in a displacement assay; it reports binding, not function.

Data set [8] has as its system Platelet. As to the kind of experiment: Inhibition of ADP-induced platelet aggregation in human platelet rich plasma by in-vitro light transmission aggregometry assay. It is filed as functional. The settings on record: Homo sapiens, Platelet, Plasma. In a few lines:
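Human platelet-rich plasma incubated with compound, aggregation induced by 3 µM ADP and read by light transmission aggregometry; IC₅₀ derived from concentration–response curve.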

The nature of data set [9]: Potency shift, ratio of IC50 for inhibition of ADP-induced platelet aggregation in human platelet rich plasma to IC50 for displacement of [3H]-2-methyl-thio-adenosine 5'-diphosphate from human recombinant P2Y12 expressed in CHO cell membranes.
Data set [10] has as its system Platelet. The data set is described as follows: Inhibition of ADP-induced platelet aggregation in human platelet rich plasma assessed as remaining activity at 500 nM by in-vitro light transmission aggregometry assay. Type of data set: functional. In a few lines:
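Light transmission aggregometry in human platelet-rich plasma; compound incubated, aggregation triggered with 3 µM ADP; remaining activity (RA) recorded at a single compound level (1000, 500 or 100 nM).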

The structures appear in SMILES notation.

P2Y purinoceptor 12, sequence (Q9H244 whole entry): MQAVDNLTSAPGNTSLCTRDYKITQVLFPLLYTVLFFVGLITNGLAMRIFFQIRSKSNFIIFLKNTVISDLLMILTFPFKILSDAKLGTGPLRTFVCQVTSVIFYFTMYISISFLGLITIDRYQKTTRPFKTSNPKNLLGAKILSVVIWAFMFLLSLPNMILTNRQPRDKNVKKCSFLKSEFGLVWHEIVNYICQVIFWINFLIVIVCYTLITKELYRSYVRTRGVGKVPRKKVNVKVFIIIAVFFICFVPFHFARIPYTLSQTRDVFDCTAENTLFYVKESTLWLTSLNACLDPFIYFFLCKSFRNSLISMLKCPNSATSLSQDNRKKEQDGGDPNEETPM
Cytochrome P450 2C9, sequence (P11712 whole entry): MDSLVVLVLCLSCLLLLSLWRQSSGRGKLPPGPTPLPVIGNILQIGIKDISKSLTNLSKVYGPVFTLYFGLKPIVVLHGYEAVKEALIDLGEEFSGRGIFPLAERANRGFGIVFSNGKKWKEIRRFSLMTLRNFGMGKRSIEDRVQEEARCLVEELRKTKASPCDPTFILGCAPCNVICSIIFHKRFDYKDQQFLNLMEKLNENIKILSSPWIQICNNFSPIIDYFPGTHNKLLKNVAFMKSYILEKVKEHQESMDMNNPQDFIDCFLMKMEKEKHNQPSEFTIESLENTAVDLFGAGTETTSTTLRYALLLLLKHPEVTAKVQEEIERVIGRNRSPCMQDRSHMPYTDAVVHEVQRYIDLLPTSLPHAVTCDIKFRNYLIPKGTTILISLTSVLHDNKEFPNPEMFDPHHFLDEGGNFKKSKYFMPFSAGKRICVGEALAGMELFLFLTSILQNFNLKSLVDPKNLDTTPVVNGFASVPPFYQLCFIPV
Voltage-gated inwardly rectifying potassium channel KCNH2, sequence (Q12809 whole entry): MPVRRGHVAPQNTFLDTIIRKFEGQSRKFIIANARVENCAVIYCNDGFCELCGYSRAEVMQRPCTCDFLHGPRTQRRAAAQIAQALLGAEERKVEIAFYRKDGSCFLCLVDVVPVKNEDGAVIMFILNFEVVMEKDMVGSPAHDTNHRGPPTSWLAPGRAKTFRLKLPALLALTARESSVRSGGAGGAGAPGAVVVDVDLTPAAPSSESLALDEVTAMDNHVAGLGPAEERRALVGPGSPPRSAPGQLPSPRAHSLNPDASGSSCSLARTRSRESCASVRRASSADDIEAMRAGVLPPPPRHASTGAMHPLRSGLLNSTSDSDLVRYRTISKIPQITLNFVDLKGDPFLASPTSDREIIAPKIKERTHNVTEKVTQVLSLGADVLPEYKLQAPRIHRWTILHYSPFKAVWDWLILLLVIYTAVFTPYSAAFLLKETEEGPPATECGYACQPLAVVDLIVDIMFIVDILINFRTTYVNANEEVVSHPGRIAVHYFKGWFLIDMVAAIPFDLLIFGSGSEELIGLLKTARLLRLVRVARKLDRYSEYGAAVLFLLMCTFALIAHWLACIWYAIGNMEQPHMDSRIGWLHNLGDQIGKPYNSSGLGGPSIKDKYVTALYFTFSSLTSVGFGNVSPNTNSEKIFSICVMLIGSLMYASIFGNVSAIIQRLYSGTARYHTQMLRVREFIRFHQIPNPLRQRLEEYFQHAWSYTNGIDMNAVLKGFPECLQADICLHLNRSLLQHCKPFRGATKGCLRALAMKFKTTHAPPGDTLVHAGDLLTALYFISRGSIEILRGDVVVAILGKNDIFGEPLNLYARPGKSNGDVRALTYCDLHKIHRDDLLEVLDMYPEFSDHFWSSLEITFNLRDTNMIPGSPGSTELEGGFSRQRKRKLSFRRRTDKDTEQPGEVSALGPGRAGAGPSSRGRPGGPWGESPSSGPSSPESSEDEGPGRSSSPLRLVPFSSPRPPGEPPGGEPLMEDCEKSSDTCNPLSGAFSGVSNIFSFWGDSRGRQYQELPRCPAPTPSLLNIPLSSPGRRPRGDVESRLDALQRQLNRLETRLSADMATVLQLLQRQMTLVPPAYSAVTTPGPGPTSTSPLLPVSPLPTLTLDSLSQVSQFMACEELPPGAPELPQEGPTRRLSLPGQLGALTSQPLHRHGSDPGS
Cytochrome P450 2D6, sequence (P10635 whole entry): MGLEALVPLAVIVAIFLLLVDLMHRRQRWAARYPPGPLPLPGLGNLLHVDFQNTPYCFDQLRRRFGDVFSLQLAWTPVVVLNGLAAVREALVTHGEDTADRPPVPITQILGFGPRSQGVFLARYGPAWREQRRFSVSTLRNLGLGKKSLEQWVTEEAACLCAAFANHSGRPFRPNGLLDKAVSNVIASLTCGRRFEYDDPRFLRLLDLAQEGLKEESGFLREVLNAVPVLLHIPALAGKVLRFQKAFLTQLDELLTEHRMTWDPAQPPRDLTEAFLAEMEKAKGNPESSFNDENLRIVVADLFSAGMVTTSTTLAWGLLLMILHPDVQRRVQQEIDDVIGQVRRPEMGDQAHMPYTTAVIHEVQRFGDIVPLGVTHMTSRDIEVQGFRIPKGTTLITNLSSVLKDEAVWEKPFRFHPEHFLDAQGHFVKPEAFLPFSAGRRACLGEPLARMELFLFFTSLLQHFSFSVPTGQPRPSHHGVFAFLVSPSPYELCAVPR
T1 sequence (P08684 whole entry): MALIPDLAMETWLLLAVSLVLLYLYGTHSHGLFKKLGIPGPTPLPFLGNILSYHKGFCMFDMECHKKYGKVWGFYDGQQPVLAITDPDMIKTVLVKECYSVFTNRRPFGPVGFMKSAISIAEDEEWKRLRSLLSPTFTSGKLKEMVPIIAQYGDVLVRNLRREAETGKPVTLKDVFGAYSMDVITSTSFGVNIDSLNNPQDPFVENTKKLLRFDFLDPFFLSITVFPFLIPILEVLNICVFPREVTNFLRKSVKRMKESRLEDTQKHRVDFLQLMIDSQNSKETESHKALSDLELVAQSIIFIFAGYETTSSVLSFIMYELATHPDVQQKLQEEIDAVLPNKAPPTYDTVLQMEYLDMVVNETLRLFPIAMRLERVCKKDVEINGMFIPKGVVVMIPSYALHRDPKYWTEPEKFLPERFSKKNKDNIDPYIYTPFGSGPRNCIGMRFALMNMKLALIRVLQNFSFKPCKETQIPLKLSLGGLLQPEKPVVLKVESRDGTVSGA

For the compound `CCOC(=O)N1CCN(C(=O)[C@H](CCC(=O)O)NC(=O)c2cc(NS(=O)(=O)c3ccccc3)nc(-c3ccccc3)n2)CC1`, the solubility entry in data set [1] and in data set [3] was “soluble” throughout. Moreover, the “inhibition (INH)” value (in data set [2]; at Cytochrome P450 2D6; on Cytochrome P450 3A4 [5]; on Cytochrome P450 3A4 [7]; on Cytochrome P450 2C9) was “Not Active” throughout. Further, the Stability entry in the data set with Liver microsome [4] and in the data set on Liver microsome [6] was “Stable” in each case. Besides, on P2Y purinoceptor 12, the IC50 is 0.266 µM.

In the case of `CCOC(=O)N1CCN(C(=O)[C@H](CCC(=O)O)NC(=O)c2cc(NC(C)C)nc(-c3ccccc3)n2)CC1`, the solubility entry in [1] and in data set [3] was “soluble” in each case. Besides, the “inhibition (INH)” value (in [2]; at Cytochrome P450 2D6; on Cytochrome P450 3A4 [5]; on Cytochrome P450 3A4 [7]; on Cytochrome P450 2C9) was “Not Active” each time. Moreover, the IC50 with Platelet [8] was 0.724 µM; on P2Y purinoceptor 12, 0.0955 µM. In addition, the Stability result in the data set with Liver microsome [4] and in the data set with Liver microsome [6] was “Stable” throughout. Also, in data set [9], the “Ratio IC50” value is 7.6.

As to `CCOC(=O)N1CCN(C(=O)[C@H](CCC(=O)O)NC(=O)c2cc(N[C@H]3CC[C@H](O)CC3)nc(-c3ccccc3)n2)CC1`, the solubility result in [1] and in [3] was “soluble” throughout. Moreover, in the data set on Platelet [10], the Activity is 30%. The “inhibition (INH)” value (in [2]; at Cytochrome P450 2D6; at Cytochrome P450 3A4 [5]; at Cytochrome P450 3A4 [7]; at Cytochrome P450 2C9) was “Not Active” each time. For the same compound, the Stability entry in the data set with Liver microsome [4] and with Liver microsome [6] was “Stable” in each case.

Take `CCOC(=O)N1CCN(C(=O)[C@H](CCC(=O)O)NC(=O)c2cc(CN3CCOCC3)nc(-c3ccccc3)n2)CC1`: the solubility entry in data set [1] and in data set [3] was “soluble” each time. Also, the “inhibition (INH)” value (in [2]; at Cytochrome P450 2D6; at Cytochrome P450 3A4 [5]; on Cytochrome P450 3A4 [7]; at Cytochrome P450 2C9) was “Not Active” each time. For the same compound, the Stability result with Liver microsome [4] and in the data set with Liver microsome [6] was “Stable” throughout. The IC50 on P2Y purinoceptor 12 worked out at 0.428 µM.

As for `CCOC(=O)N1CCN(C(=O)[C@H](CCC(=O)O)NC(=O)c2cc(N3CCCCC3CN(C)C)nc(-c3ccccc3)n2)CC1` (stereo partly drawn), the solubility result in data set [1] and in [3] was “soluble” in each case. Further, the Activity in the data set on Platelet [10] is given as 30%. The “inhibition (INH)” value (in [2]; at Cytochrome P450 2D6; at Cytochrome P450 3A4 [5]; on Cytochrome P450 3A4 [7]; at Cytochrome P450 2C9) was “Not Active” in each case. Moreover, the Stability result in the data set on Liver microsome [4] and with Liver microsome [6] was “Stable” each time. Also, at P2Y purinoceptor 12, the IC50 was 0.291 µM.

`CCOC(=O)N1CCN(C(=O)[C@H](CCC(=O)O)NC(=O)c2cc(N3CCCCC3)nc(-c3ccccc3)n2)CC1`: the solubility entry in [1] and in data set [3] was “soluble” in each case. Further, in the data set on Platelet [10], the Activity is given as 30%. Further, the “inhibition (INH)” value (in [2]; at Cytochrome P450 2D6; on Cytochrome P450 3A4 [5]; at Cytochrome P450 3A4 [7]; on Cytochrome P450 2C9) was “Not Active” each time. Also, the Stability entry with Liver microsome [4] and with Liver microsome [6] was “Stable” in each case. The IC50 on P2Y purinoceptor 12 amounted to 0.201 µM.

Regarding `CCCCOC(=O)N1CCN(C(=O)[C@H](CCC(=O)O)NC(=O)c2cc([C@H]3C[C@@H]3COC)nc(-c3ccccc3)n2)CC1` (racemic), the solubility entry in data set [1] and in [3] was “soluble” each time. Also, the “inhibition (INH)” value (in data set [2]; at Cytochrome P450 2D6; at Cytochrome P450 3A4 [5]; on Cytochrome P450 3A4 [7]; on Cytochrome P450 2C9) was “Not Active” each time. In addition, the results for the IC50 in the data set on Platelet [8] and at P2Y purinoceptor 12 were 0.021 µM and 0.003 µM, respectively. Further, the Stability entry with Liver microsome [4] and in the data set with Liver microsome [6] was “Stable” throughout. In addition, in [9], the “Ratio IC50” value amounted to 7.

For the compound `CCOC(=O)N1CCN(C(=O)[C@H](CCC(=O)O)NC(=O)c2cc(NCCN(C)C)nc(-c3ccccc3)n2)CC1`, the solubility result in [1] and in data set [3] was “soluble” each time. Moreover, the “inhibition (INH)” value (in data set [2]; at Cytochrome P450 2D6; at Cytochrome P450 3A4 [5]; at Cytochrome P450 3A4 [7]; on Cytochrome P450 2C9) was “Not Active” throughout. Also, the Stability entry with Liver microsome [4] and in the data set on Liver microsome [6] was “Stable” in each case. The IC50 on P2Y purinoceptor 12 is 2.78 µM.

As to `CCOC(=O)N1CCN(C(=O)[C@H](CCC(=O)O)NC(=O)c2cc(CN3CCCCC3)nc(-c3ccccc3)n2)CC1`, the solubility result in data set [1] and in data set [3] was “soluble” throughout. In addition, the “inhibition (INH)” value (in data set [2]; at Cytochrome P450 2D6; on Cytochrome P450 3A4 [5]; on Cytochrome P450 3A4 [7]; on Cytochrome P450 2C9) was “Not Active” throughout. Besides, the Stability entry in the data set on Liver microsome [4] and with Liver microsome [6] was “Stable” in each case. The IC50 at P2Y purinoceptor 12 was 0.533 µM.

For `CCOC(=O)N1CCN(C(=O)[C@H](CCC(=O)O)NC(=O)c2cc(NCCN3CCOCC3)nc(-c3ccccc3)n2)CC1`, the solubility entry in data set [1] and in [3] was “soluble” throughout. Also, in the data set with Platelet [10], the Activity is 30%. For the same compound, the “inhibition (INH)” value (in data set [2]; on Cytochrome P450 2D6; on Cytochrome P450 3A4 [5]; at Cytochrome P450 3A4 [7]; at Cytochrome P450 2C9) was “Not Active” in each case. Moreover, the Stability entry in the data set with Liver microsome [4] and in the data set with Liver microsome [6] was “Stable” throughout. For the same compound, the IC50 at P2Y purinoceptor 12 came out at 0.257 µM.

Turning to `CCOC(=O)N1CCN(C(=O)[C@H](CCC(=O)O)NC(=O)c2cc(NCCCO)nc(-c3ccccc3)n2)CC1`, the solubility result in data set [1] and in [3] was “soluble” each time. Also, in the data set with Platelet [10], the Activity is 30%. The “inhibition (INH)” value (in data set [2]; at Cytochrome P450 2D6; at Cytochrome P450 3A4 [5]; on Cytochrome P450 3A4 [7]; at Cytochrome P450 2C9) was “Not Active” in each case. Further, the Stability entry in the data set on Liver microsome [4] and with Liver microsome [6] was “Stable” each time. For the same compound, the IC50 at P2Y purinoceptor 12 was 0.279 µM.

In general, IC50 refers to the concentration that gives 50% inhibition.
